Bioassay records deposited in PubChem BioAssay by several laboratories.
Compounds with a hit are over-represented: about 2% of the library has one in this group of screens.
ABCB6 inh 2 = human ABCB6 transporter inhibition. AID 602162. 360,000 compounds, 0.19% hits. Q9NP58. K562-ABCB6 porphyrin accumulation, flow cytometry, 1 h; hits give low values. fluorescence ratio to DMSO, % at 10 µM;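 active = fluorescence ratio to DMSO below 75%, the collection mean minus 3 SD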;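 also: signal is porphyrin accumulated inside mitochondria; lower ratio means ABCB6 inhibition with less porphyrin fluorescence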
VLA-4 inh = inhibition in a human VLA-4 binding assay; AID 2557; 330,000 compounds, 0.2% hits; inhibition, % (about 7 µM as worked out from the volumes in the protocol); VLA-4 expressing cells, ligand binding flow cytometry; P13612; in the data active = inhibition above about 50%
Target sequence (P13612 whole entry, looked up): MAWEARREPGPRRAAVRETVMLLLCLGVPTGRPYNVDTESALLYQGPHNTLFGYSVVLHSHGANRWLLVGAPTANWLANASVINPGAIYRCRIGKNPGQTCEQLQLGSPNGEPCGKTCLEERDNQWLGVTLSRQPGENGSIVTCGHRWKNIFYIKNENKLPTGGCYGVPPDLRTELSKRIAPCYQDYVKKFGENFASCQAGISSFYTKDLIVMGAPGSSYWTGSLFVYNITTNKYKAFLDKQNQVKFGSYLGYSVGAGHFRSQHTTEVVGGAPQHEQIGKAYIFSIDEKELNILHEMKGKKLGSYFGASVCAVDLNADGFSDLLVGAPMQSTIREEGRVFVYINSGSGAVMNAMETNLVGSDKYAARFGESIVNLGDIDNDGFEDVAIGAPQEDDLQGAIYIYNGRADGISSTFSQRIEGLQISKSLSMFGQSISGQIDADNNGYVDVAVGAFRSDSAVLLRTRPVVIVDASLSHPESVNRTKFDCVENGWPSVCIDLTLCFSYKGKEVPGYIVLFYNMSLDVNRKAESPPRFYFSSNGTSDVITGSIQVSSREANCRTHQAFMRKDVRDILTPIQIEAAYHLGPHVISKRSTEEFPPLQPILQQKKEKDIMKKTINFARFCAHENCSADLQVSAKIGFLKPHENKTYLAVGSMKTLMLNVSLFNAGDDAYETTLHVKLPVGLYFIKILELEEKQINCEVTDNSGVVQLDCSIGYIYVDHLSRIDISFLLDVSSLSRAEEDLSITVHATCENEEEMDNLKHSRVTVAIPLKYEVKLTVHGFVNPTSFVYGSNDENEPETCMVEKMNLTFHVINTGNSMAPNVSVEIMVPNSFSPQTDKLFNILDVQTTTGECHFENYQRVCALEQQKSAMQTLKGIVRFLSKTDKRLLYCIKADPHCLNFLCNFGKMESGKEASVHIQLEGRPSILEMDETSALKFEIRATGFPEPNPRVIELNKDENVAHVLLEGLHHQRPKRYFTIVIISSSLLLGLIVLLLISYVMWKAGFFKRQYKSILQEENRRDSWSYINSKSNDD
DAGLB inh = diacylglycerol lipase beta (human) inhibition; Q8NCG7; HEK293T DAGLB membrane lysate, EnzChek fluorogenic substrate; inhibition, % at 5.17 µM; 340,000 compounds, 0.059% hits; AID 504411; in the data active = inhibition above about 34%
MT1-MMP act inh = MT1-MMP (human) activation inhibition; P50281; HT1080 RFP-PRO-GFP cells, GFP/RFP ratio fluorescence, overnight; percent of plate control window, DMSO zero; GFP/RFP ratio change, % at 20 µM; 360,000 compounds, 0.061% hits;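 active = GFP/RFP ratio change of at least 30% with cell ATP level not reduced by more than half and red fluorescence within 50% of control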
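Assay system: RFP-PRO-GFP reporter HT1080 cells; read-out basis: GFP/RFP fluorescence ratio; benchmarks: DMSO wells and RFP-L50D-GFP cells; doses: 20 µM single dose, 1% DMSO; schedule: overnight cell settling, then overnight compound exposure, 37 °C, 5% CO2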
FGF22 binding = binders of recombinant human FGF22 by thermal shift. Q9HCT0. SYPRO orange fluorescence; percent of sucrose octasulfate shift, DMSO zero. activity (Tm shift, normalised), % at 9.99 µM. 340,000 compounds, 1.5% hits. AID 651658;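 active = mean Tm shift, scaled 0 neutral to 100 positive control, at about 1.3% or above, every replicate too, limit read from the data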
Exocytosis inh = lytic granule exocytosis inhibition | inhibition, % at 10 µM | 360,000 compounds, 0.66% hits | TALL-104 LAMP-1 surface exposure, flow cytometry; cells stimulated with thapsigargin and PMA;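 active = inhibition above about 55%, limit read from the data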
Of the large screens only hits and unclear results are named; the others gave an inactive call; ! = repeats disagree.

O=C(N[C@@H](Cc1ccc(O)cc1)C(=O)O)C(c1ccccc1)c1ccccc1	none (no result: VLA-4 inh)
CC(Sc1nnc2ccccn12)C(N)=O (centres undefined)	FGF22 binding 43.2
CC(C)C[C@H](NC(=O)c1ccc(OC2CCN(C(=O)C3CC3)CC2)cc1)C(N)=O	none (no result: FGF22 binding)
Cc1ccc(C(C)C)c(OCC(=O)N/N=C/C2CCCCC2)c1	FGF22 binding 43
Cc1cc(C)n(-c2n[nH]c(C)c2[N+](=O)[O-])n1	FGF22 binding 44
C[C@H](CO)NC(=O)c1nc[nH]c1C(=O)N[C@@H](C)c1ccccc1	none (no result: VLA-4 inh)
O=C(Nc1ccc(Cl)cn1)c1ccccc1[N+](=O)[O-]	FGF22 binding 43
O=C(CSc1nnnn1C1CC1)Nc1cc(S(=O)(=O)N2CCCC2)ccc1Cl	FGF22 binding 43
O=C(CCc1nnc(CCCCc2ccccc2)o1)NCCn1cccn1	FGF22 binding 43
COc1ccc(S(=O)(=O)N(C)C[C@@H]2Oc3ccc(NS(=O)(=O)c4ccc(C)cc4)cc3C(=O)N([C@H](C)CO)C[C@@H]2C)cc1	none (no result: ABCB6 inh 2, VLA-4 inh, DAGLB inh, MT1-MMP act inh, Exocytosis inh)
CC(C)CC(N)c1csc(Nc2cnccn2)n1 (centres undefined)	FGF22 binding 43.6 (no result: VLA-4 inh, DAGLB inh)
O=C(Nc1ccc(Nc2ccccc2)cc1)c1ccc(Cl)c([N+](=O)[O-])c1	Exocytosis inh 99
C[C@H](CO)N1C[C@H](C)[C@H](CN(C)S(C)(=O)=O)Oc2ccc(NS(C)(=O)=O)cc2C1=O	none (no result: ABCB6 inh 2, VLA-4 inh, DAGLB inh, MT1-MMP act inh, Exocytosis inh)
COCC(=O)Nc1ccc2c(c1)OC[C@H](C)N(C(=O)c1cccnc1)C[C@H](C)[C@@H](OC)CN(C)C2=O	none (no result: ABCB6 inh 2, VLA-4 inh, DAGLB inh, MT1-MMP act inh, Exocytosis inh)
CC(C)(C)c1cnnn1-c1ccc(/C=N/Nc2ccc([N+](=O)[O-])cc2)cc1	FGF22 binding 43.0
CSc1ncccc1C(=O)Nc1nc2ccc(Oc3ccccc3)cc2s1	FGF22 binding 43
CCCNC(=O)CCn1c(-c2ccc(C)cc2)cc(C(=O)OCC)c1C	none (no result: FGF22 binding)
COCC(=O)Nc1ccc2c(c1)[C@@H]1C[C@H](CC(=O)N3CCN(C)CC3)O[C@@H](CO)[C@@H]1O2	none (no result: ABCB6 inh 2, VLA-4 inh, DAGLB inh, MT1-MMP act inh, Exocytosis inh)
CCOc1ccc(/C=C/C(=O)CCC(=O)O)cc1	FGF22 binding 43.0
COC(=O)c1c(NC(=O)CC2SC(N)=NC2=O)sc(C)c1C (centres undefined)	FGF22 binding 44
C[C@@H]1CN([C@@H](C)CO)C(=O)c2cc(-c3ccncc3)cnc2O[C@@H]1CN(C)C(=O)c1ccc(F)cc1	none (no result: ABCB6 inh 2, VLA-4 inh, DAGLB inh, MT1-MMP act inh, Exocytosis inh)
C[C@@H]1CCCCO[C@@H](CN(C)C(=O)Nc2cccc3ccccc23)[C@H](C)CN([C@H](C)CO)C(=O)c2cc(N(C)C)ccc2O1	none (no result: ABCB6 inh 2, VLA-4 inh, DAGLB inh, MT1-MMP act inh, Exocytosis inh)
O=C(Nc1nc(-c2ccccc2)cs1)c1ccc(N2CCOCC2)c([N+](=O)[O-])c1	Exocytosis inh 84 (no result: FGF22 binding)
COc1ccc(CNC(=O)C[C@@H]2CC[C@H]3[C@@H](COc4ccc(NC(=O)C5CC5)cc4C(=O)N3C)O2)cc1	none (no result: ABCB6 inh 2, VLA-4 inh, DAGLB inh, MT1-MMP act inh, Exocytosis inh)
O=C(NCc1ccccn1)c1ccc(N2CCCC2)c([N+](=O)[O-])c1	FGF22 binding 43
CN(C)CC(=O)Nc1ccc2c(c1)[C@H]1C[C@@H](CC(=O)NCCc3ccccc3)O[C@H](CO)[C@H]1O2	none (no result: ABCB6 inh 2, VLA-4 inh, DAGLB inh, MT1-MMP act inh, Exocytosis inh)
Nc1ccc(C(=O)OCC(=O)N2c3ccccc3Sc3ccccc32)cc1[N+](=O)[O-]	none (no result: FGF22 binding)
O=C(COC(=O)c1ccccc1C(=O)c1ccc(Cl)cc1)NC(c1ccccc1)c1ccccc1	FGF22 binding 43
O=C(NCc1ccncc1)c1ccc(N2CCCC2)c([N+](=O)[O-])c1	none
CC(=O)N1CCN(c2ccc(NC(=O)/C=C/c3ccccc3)cc2)CC1	FGF22 binding 44
O=C(O)C1Nc2c(O)cc(Cl)c([N+](=O)[O-])c2C2C=CCC12 (centres undefined)	FGF22 binding 2.7
CN(C)C(=O)C[C@@H]1C[C@@H]2c3cc(NC(=O)Nc4ccccc4F)ccc3O[C@@H]2[C@@H](CO)O1	none (no result: ABCB6 inh 2, VLA-4 inh, DAGLB inh, MT1-MMP act inh, Exocytosis inh)
CN1[C@@H]2c3ccc(-c4ccncc4)c(=O)n3C[C@H]1[C@H](CO)[C@H]2C(=O)NC1CCCCC1	none (no result: ABCB6 inh 2, VLA-4 inh, DAGLB inh, MT1-MMP act inh, Exocytosis inh)
O=C(COC(=O)c1c[nH]c(=O)[nH]c1=O)Nc1ccccc1F	FGF22 binding 43.3
O=C(CCc1nnc(CCCc2ccccc2)o1)NCCCC1CCCC1	FGF22 binding 43
CC(=O)Nc1ccc(NC(=O)/C=C/c2ccccc2)cc1	none
CC(=O)c1cccc(NC(=O)CN(C)S(=O)(=O)c2ccccc2)c1	FGF22 binding 43
C[C@@H]1CCCCO[C@H](CN(C)C(=O)Nc2ccc(C(F)(F)F)cc2)[C@@H](C)CN([C@H](C)CO)C(=O)c2cc(NC(=O)Nc3ccc(C(F)(F)F)cc3)ccc2O1	FGF22 binding 1.4 (no result: ABCB6 inh 2, VLA-4 inh, DAGLB inh, MT1-MMP act inh, Exocytosis inh)
CCOC(=O)c1c(C)n(C)c2ccc(OCC(O)Cn3nc(C)cc3C)cc12 (centres undefined)	none (no result: FGF22 binding)
O=C1c2ccccc2C(=O)N1SC1CCCCC1	Exocytosis inh 87 (no result: FGF22 binding)
Cc1ccc(-c2cccc(CN3CCN(C(C)C)C(CCO)C3)c2)o1 (centres undefined)	FGF22 binding 43
COc1ccc(CN(C)C[C@@H]2OCCCC[C@H](C)Oc3ccc(NS(=O)(=O)c4cccs4)cc3C(=O)N([C@@H](C)CO)C[C@@H]2C)cc1	none (no result: ABCB6 inh 2, VLA-4 inh, DAGLB inh, MT1-MMP act inh, Exocytosis inh)
O=C(N/N=C/c1cc([N+](=O)[O-])ccc1Cl)c1cnccn1	FGF22 binding 43
Cn1c(=O)n(Cc2ccccc2F)c(=O)c2c1nc1n2CCN1Cc1ccco1	FGF22 binding 43.0
CCN1CCN(c2cc(C)c3cc(NC(=S)N4CCN(c5ccccc5)CC4)ccc3n2)CC1	Exocytosis inh 56
CC(NC(=O)COC(=O)C12CC3CC(CC(O)(C3)C1)C2)c1ccccc1 (centres undefined)	FGF22 binding 43
O=C([C@H]1[C@H](CO)[C@H]2Cn3c(ccc(C4=CCCCC4)c3=O)[C@@H]1N2Cc1nccs1)N1CCOCC1	none (no result: ABCB6 inh 2, VLA-4 inh, DAGLB inh, MT1-MMP act inh, Exocytosis inh)
COc1ccc(NC(=O)Cc2c(C(=O)O)n(C)c3ccccc23)cc1OC	FGF22 binding 43.0
COc1ccc(CN2CCN(C(=O)c3cccc4ccccc34)CC2)cc1OC	none
N/C(=N\N=C/c1ccc(F)cc1)N/N=C\c1ccc(F)cc1	Exocytosis inh 61
C[C@@H]1CN([C@H](C)CO)C(=O)c2cc(C#Cc3ccccc3F)cnc2O[C@H]1CN(C)C	none (no result: ABCB6 inh 2, VLA-4 inh, DAGLB inh, MT1-MMP act inh, Exocytosis inh)
CC(NC(=O)CN(C)S(=O)(=O)c1cnc[nH]1)c1ccccc1 (centres undefined)	FGF22 binding 44
CN(CCc1ccccn1)C(=O)CC1C(=O)NCCN1Cc1ccc(-c2ccccc2)cc1 (centres undefined)	FGF22 binding 44
